# The source made the active and inactive calls. No cut-off for these calls is given here.
# Columns and labels:
# Staphylococcus aureus [1] = assay: Antibacterial activity against vancomycin/methicillin-susceptible Staphylococcus aureus Newman […] after 24 hrs by broth microdilution method; type: functional
# Method in brief: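 Broth microdilution in cation-adjusted Mueller-Hinton II broth. […] Each well received ~10^5 CFU of exponential-phase bacteria and was incubated at 37 °C for 24 h. MIC was taken as the lowest concentration giving complete growth inhibition, interpreted per CLSI.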
# [2] = Binding affinity to Ac2Lys-dAla-dAla at 2 mM by 1H-13C HSQC NMR method
# Method in brief: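 Constant-time [13C,1H]-HSQC at 600 MHz. The compound (2 mM in D2O, pH 3.1, 25 °C) was recorded alone, then again after adding Ac2Lys-dAla-dAla to a final 10 mM under the same conditions. Spectra were overlaid.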
# Enterococcus faecium [3] = assay: Potency index, ratio of oritavancin MIC90 to test compound MIC90 for glycopeptide-resistant Enterococcus faecium Efm-HS-vb01 vanB; type: functional
# L02 = assay: Cytotoxicity against human HL7702 cells assessed as decrease in cell viability at 10 to 100 uM after 72 hrs by CCK8 assay; type: cell-based; details: l02, 72 h
# Method in brief: (§1)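 HK-2 and HL-7702 cells were seeded at ~5000 cells/well, incubated overnight, then exposed to compound at final 10, 50 and 100 μM for 72 h. CCK-8 was added for 1.5 h at 37 °C and OD450 read. Viability was OD treated / OD untreated × 100, with triplicates.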
# Staphylococcus aureus [4] = assay: Antibacterial activity against methicillin-resistant Staphylococcus aureus USA300 LAC infected in BALB/c mouse assessed as mouse survival rate at 7 mg/kg, ip administered as single dose measured after 10 days relative to control; type: functional; details: 240 h
# Method in brief: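 Female BALB/c mice, 6−8 weeks old, were anesthetized with pentobarbital and infected retro-orbitally with ~2.35 × 10^8 CFU of exponential-phase USA300 LAC, 15 per group. A single 7 mg/kg ip dose was given 1 h after infection. Deaths were recorded daily to build survival curves.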
# [5] = MRT (infinity) in CD1 mouse at 5 mg/kg, iv; type: ADME, organism-based; details: in vivo
# Method in brief: (§2)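 Fasted male CD-1 mice (18−22 g), 5 mg/kg single dose into the tail vein, 6 per group. Blood sampled at 0.25, 0.75, 2, 4, 8 and 24 h and analysed by UPLC-MS/MS. T1/2, AUClast, AUCINF_obs, CL_obs, MRTINF_obs and VSS_obs were calculated for each animal from its time−concentration curve.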
# [6] = AUClast in CD1 mouse at 5 mg/kg, iv; type: ADME, organism-based; parameters: dose 5 mg/kg, route intravenous, time 0 - last; details: in vivo; method in brief: as §2
# Staphylococcus aureus [7] = assay: Antibacterial activity against healthcare-associated methicillin-resistant/vancomycin-intermediate Staphylococcus aureus Mu50 after 24 hrs by broth microdilution method; type: functional; details: Mu50, 24 h
# Method in brief: (§3)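 Broth microdilution in cation-adjusted Mueller-Hinton II broth. DMSO stocks were diluted in broth and twofold serially from 128 to 0.0625 μg/mL or lower. Each well was inoculated with ~10^5 CFU of exponential-phase bacteria and incubated at 37 °C for 24 h. MIC was the lowest concentration giving complete growth inhibition, read per CLSI. Growth controls contained broth plus DMSO.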
# [8] = Volume of distribution at steady state in CD1 mouse at 5 mg/kg, iv; type: ADME, organism-based; details: in vivo, read-out: Vdss
# Method in brief: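 Fasted male CD-1 mice (18−22 g), 5 mg/kg single dose into the tail vein, 6 per group. T1/2, AUClast, AUCINF_obs, CL_obs, MRTINF_obs and VSS_obs were calculated for each animal from its time−concentration curve.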
# [9] = Clearance in CD1 mouse at 5 mg/kg, iv; type: ADME, organism-based; details: in vivo; method in brief: as §2
# Enterococcus faecium [10] = assay: Potency index, ratio of telavancin MIC90 to test compound MIC90 for glycopeptide-resistant Enterococcus faecium Efm-HS-vb01 vanB; type: functional
# Enterococcus faecium [11] = assay: Antibacterial activity against glycopeptide-resistant Enterococcus faecium Efm-HS-0847 vanM after 24 hrs by broth microdilution method; type: functional; details: Efm-HS-0847, 24 h; method in brief: as §3
# Enterococcus faecium [12] = assay: Antibacterial activity against glycopeptide-resistant Enterococcus faecium Efm-HS-0649 vanA after 24 hrs by broth microdilution method; type: functional; details: Efm-HS-0649, 24 h; method in brief: as §3
# Staphylococcus aureus [13] = assay: Antibacterial activity against healthcare-associated methicillin-resistant/vancomycin-intermediate Staphylococcus aureus Mu50 infected in BALB/c mouse assessed as decrease in liver CFU levels at 7 mg/kg, ip administered twice in 24 hrs interval measured after 5 days; type: functional, organism-based
# Method in brief: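 Female BALB/c mice, 6−8 weeks old, were anesthetized with pentobarbital and infected retro-orbitally with ~3.8 × 10^8 CFU of exponential-phase Mu50, 12 per group. Treatment started 1 h post-infection: 7 mg/kg ip in sterile water, two doses 24 h apart. At day 5 mice were euthanized and liver homogenates plated on TSA for CFU counts. Groups were compared by two-tailed Mann−Whitney test.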
# Staphylococcus aureus [14] = assay: Potency index, ratio of telavancin MIC90 to test compound MIC90 for vancomycin/methicillin-susceptible Staphylococcus aureus Newman […]; type: functional
# [15] = AUC (infinity) in CD1 mouse at 5 mg/kg, iv; type: ADME, organism-based; parameters: dose 5 mg/kg, route intravenous, time infinity; details: in vivo; method in brief: as §2
# Enterococcus faecium [16] = assay: Antibacterial activity against glycopeptide-resistant Enterococcus faecium Efm-HS-08257 vanM after 24 hrs by broth microdilution method; type: functional; details: Efm-HS-08257, 24 h; method in brief: as §3
# Blood = assay: Drug uptake in CD1 mouse blood at 5 mg/kg, iv; type: ADME, organism-based; details: in vivo; method in brief: as §2
# Enterococcus faecium [17] = assay: Antibacterial activity against glycopeptide-resistant Enterococcus faecium Efm-HS-06188 vanA after 24 hrs by broth microdilution method; type: functional; details: Efm-HS-06188, 24 h; method in brief: as §3
# [18] = Half life in CD1 mouse at 5 mg/kg, iv; type: ADME, organism-based; details: in vivo; method in brief: as §2
# HK-2 = assay: Cytotoxicity against human HK2 cells assessed as decrease in cell viability at 10 to 100 uM after 72 hrs by CCK8 assay; type: cell-based; details: hk-2, 72 h; method in brief: as §1
# Enterococcus faecium [19] = assay: Antibacterial activity against glycopeptide-resistant Enterococcus faecium Efm-HS-vb01 vanB after 24 hrs by broth microdilution method; type: functional; details: Efm-HS-vb01, 24 h; method in brief: as §3
structure (smiles),measurement,setting,value
CN[C@H](CC(C)C)C(=O)N[C@H]1C(=O)N[C@@H](CC(N)=O)C(=O)N[C@H]2C(=O)N[C@H]3C(=O)N[C@H](C(=O)N[C@H](C(=O)O)c4cc(O)c(CNCCO[C@@H]5O[C@H](CO)[C@H](O)[C@H](O)[C@H]5O)c(O)c4-c4cc3ccc4O)[C@H](O)c3ccc(c(Cl)c3)Oc3cc2cc(c3O[C@@H]2O[C@H](CO)[C@@H](O)[C@H](O)[C@H]2O[C@H]2C[C@](C)(NCc3ccc(-c4ccc(C(F)(F)F)cc4)cc3)[C@H](O)[C@H](C)O2)Oc2ccc(cc2Cl)[C@H]1O,MIC90,Staphylococcus aureus [1],0.03 µg/mL
same,Activity,[2],Active
same,Ratio,Enterococcus faecium [3],4
same,Activity,L02,Non-Toxic
same,survival at 7 mg/kg,Staphylococcus aureus [4],86.7%
same,MRT inf,[5],4.21 h
same,AUC(0-t),[6],16600 ng·h/mL
same,MIC90,Staphylococcus aureus [7],0.25 µg/mL
same,Vd,[8],1.08 L/kg
same,clearance,[9],4.42 mL/min/kg
same,Ratio,Enterococcus faecium [10],16
same,MIC,Enterococcus faecium [11],8 µg/mL
same,MIC,Enterococcus faecium [12],2 µg/mL
same,Activity,Staphylococcus aureus [13],Active
same,Ratio,Staphylococcus aureus [14],8 - 16
same,AUC(0-inf),[15],20000 ng·h/mL
same,MIC,Enterococcus faecium [16],2 µg/mL
same,Drug uptake,Blood,> 1 µg/mL
same,MIC,Enterococcus faecium [17],1 µg/mL
same,half-life,[18],2.94 h
same,Activity,HK-2,Non-Toxic
same,MIC,Enterococcus faecium [19],≤ 0.06 µg/mL

# From ChEMBL document CHEMBL4052823, “Extra Sugar on Vancomycin: New Analogues for Combating Multidrug-Resistant Staphylococcus aureus and Vancomycin-Resistant Enterococci” (J Med Chem, 2018)
